Only some compounds are listed: those with a hit (about 9.4% of all), similar ones and a draw of the others.
T cruzi inh: blocks replication of Trypanosoma cruzi. T. cruzi beta-gal in NIH3T3, luminescence, 90 h. inhibition, % (concentration not given with the values). hit rate 1.4% among 300,000;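 active means mean inhibition across valid replicates above about 55%, limit read from the data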;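 further: signal also drops with host cell toxicity which is not excluded here; 0% = plate median of DMSO wells and 100% = zero luminescence signal; higher percent means less beta-gal luminescence so fewer parasites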
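Read-out: Parasite load inhibition, % | Test system: Mouse NIH/3T3 fibroblasts infected with β-gal-expressing T. cruzi Tulahuen C4 | Amount: 5,000 cells/well | Medium: DMEM, 2% fetal bovine serum | Signal: GalScreen β-gal luminescence, detergent lysis, 60 min | Timing: 3 h attach, ≥90 h co-culture | Also added: Tulahuen C4 trypomastigotes, 5000/well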
Beta apoptosis: blocks beta cell apoptosis; INS-1E cytokine-induced death, ATP luminescence, 48 h; percent of positive-control rescue, neutral wells zero; protection from apoptosis, % (test concentration not listed); hit rate 0.8% among 300,000; AID 435005;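 active means Every replicate reaches about 75%, or at least half do and their mean reaches it too, limit read from the data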;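 further: 0% = cytokine-treated negative control wells and 100% = positive control rescue; higher means more ATP so stronger rescue from cytokine killing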
SKKanGAS inh: inhibitors of SKKanGAS S. pyogenes growth in kanamycin (SK-promoter or general growth effect). BacTiter-Glo, 6 h. inhibition, % at 7.5 µM. hit rate 1.3% among 300,000. AID 1662;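 active means mean replicate score, as percent of positive control median, at least 50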;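 further: strain carries kanamycin resistance gene driven by streptokinase promoter and grows in 40 µg/ml kanamycin; loss of luminescence reflects streptokinase promoter inhibition or plain growth inhibition; 0% = median of DMSO wells and 100% = positive control at its reference dose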
Mdm2-MdmX inh: human Mdm2/MdmX binding inhibition | SaOS-2 split-luciferase Mdm2/MdmX complementation, luminescence | inhibition, % at 8 µM | hit rate 3% among 330,000 | AID 485346;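 active means inhibition of at least 50% at 8 µM in the primary screen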
Target sequence (O15151 whole entry, looked up): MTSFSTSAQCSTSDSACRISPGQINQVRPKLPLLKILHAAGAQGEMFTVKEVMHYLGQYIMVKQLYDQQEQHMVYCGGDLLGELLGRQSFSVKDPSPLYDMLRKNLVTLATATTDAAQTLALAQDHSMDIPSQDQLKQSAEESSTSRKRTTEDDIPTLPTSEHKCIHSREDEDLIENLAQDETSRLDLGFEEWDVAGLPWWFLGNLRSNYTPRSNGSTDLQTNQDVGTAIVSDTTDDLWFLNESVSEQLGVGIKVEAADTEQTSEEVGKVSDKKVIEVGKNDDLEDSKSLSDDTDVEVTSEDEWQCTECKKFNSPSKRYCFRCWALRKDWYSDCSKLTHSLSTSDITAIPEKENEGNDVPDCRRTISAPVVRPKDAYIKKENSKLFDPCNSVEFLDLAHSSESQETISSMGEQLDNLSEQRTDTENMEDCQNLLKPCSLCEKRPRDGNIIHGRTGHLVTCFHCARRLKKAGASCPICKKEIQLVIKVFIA
Target sequence (Q00987 whole entry, looked up): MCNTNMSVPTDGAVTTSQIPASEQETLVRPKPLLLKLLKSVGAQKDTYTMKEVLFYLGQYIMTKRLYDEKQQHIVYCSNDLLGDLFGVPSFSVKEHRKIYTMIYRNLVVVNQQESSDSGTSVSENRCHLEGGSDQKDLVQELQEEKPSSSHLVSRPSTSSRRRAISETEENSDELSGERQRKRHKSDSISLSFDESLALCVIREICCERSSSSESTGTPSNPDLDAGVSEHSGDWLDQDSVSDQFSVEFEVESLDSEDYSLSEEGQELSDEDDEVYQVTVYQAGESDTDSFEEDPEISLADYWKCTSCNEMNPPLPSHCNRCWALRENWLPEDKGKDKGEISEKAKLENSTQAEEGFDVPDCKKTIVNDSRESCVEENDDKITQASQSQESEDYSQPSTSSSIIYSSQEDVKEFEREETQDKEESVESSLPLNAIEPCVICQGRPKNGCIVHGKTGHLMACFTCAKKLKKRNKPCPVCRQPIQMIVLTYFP
CSC inhib: cancer stem cell inhibition | cancer stem cell-like cells viability, luminescence | inhibition, % at 7.5 µM | hit rate 1.1% among 300,000 | AID 2717; in the data active means inhibition above about 75%; tested in HMLE shEcad cells
Lmaj promast: Leishmania major promastigote growth inhibition; inhibition, % at 10 µM; hit rate 9% among 200,000; Leishmania major promastigotes, resazurin fluorescence viability; AID 1063; in the data active means inhibition above about 50%;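 further: promastigotes grown with compound for 44 hours at 28 °C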
Mdm2 MdmX conf: confirmation of human Mdm2/MdmX interaction inhibitors; shares compounds with Mdm2-MdmX inh; Mdm2-MdmX binding, luminescent assay; inhibition, % at 8 µM; hit rate 55% among 10,000; AID 489028; in the data active means inhibition above about 40%
FLuc counter: inhibits full-length luciferase, flagging false Mdm2/MdmX hits. shares compounds with Mdm2-MdmX inh. SaOS-2 full-length luciferase counterscreen, luminescence. inhibition, % at 8 µM. hit rate 77% among 6,200;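 active means mean inhibition at 8 µM reaching about 37%, which flags the compound as non-specific, limit read from the data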;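 further: p53-null SaOS-2 cells with luciferase driven by a doxycycline-inducible promoter; compound on cells about two nights before reading with doxycycline added after day one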
Starred values were filed as active, the others as inactive.

What do the screens show for `CC(C)(C)N1C(=O)[C@H]2[C@@H](c3ccc(Br)cc3)N3C(=O)N(c4ccc(Br)cc4)C(=O)[C@@]3(Cc3ccccc3)[C@H]2C1=O`?
T cruzi inh: 36; Beta apoptosis: 13; SKKanGAS inh: 2; Mdm2-MdmX inh: 83*; CSC inhib: 14; Mdm2 MdmX conf: 89*; FLuc counter: 36

How did COc1ccccc1NC(=O)COC(=O)Cc1c[nH]c2ccccc12 do in these assays?
T cruzi inh: -17; Beta apoptosis: -1; SKKanGAS inh: 8; Mdm2-MdmX inh: -23; CSC inhib: -2; Lmaj promast: 7

What do the screens show for `O=C(Nc1cccc(Cl)c1)Nc1nnc(-c2ccncc2)s1`?
T cruzi inh: 6; Beta apoptosis: 100*; SKKanGAS inh: 9; Mdm2-MdmX inh: 100*; CSC inhib: 65; Lmaj promast: 65*; Mdm2 MdmX conf: 98*; FLuc counter: 56*

How did COc1ccccc1NC(=O)N1CCN(c2ccnc3cc(Cl)ccc23)CC1 do in these assays?
T cruzi inh: 1; Beta apoptosis: -14; SKKanGAS inh: 14; Mdm2-MdmX inh: 22; CSC inhib: -14

How did CCN1C(=O)c2cccc3c(NC(=O)c4ccc(OC)c(OC)c4)ccc1c23 do in these assays?
T cruzi inh: 8; SKKanGAS inh: 5; Mdm2-MdmX inh: 54*; CSC inhib: -1; Lmaj promast: 100*; Mdm2 MdmX conf: 24

Results for CC(=O)c1cccc(NC(=O)CCn2c(=O)oc3ccccc32)c1 ?
T cruzi inh: -14; Beta apoptosis: -7; SKKanGAS inh: -2; Mdm2-MdmX inh: -7; CSC inhib: 2

How did COc1ccc2c(c1)C(C)=CC(C)(C)N2S(=O)(=O)c1ccc(C)cc1 do in these assays?
T cruzi inh: 49; Beta apoptosis: 32; SKKanGAS inh: 8; Mdm2-MdmX inh: 63*; CSC inhib: -5; Lmaj promast: 98*; Mdm2 MdmX conf: 67*; FLuc counter: 96*

What do the screens show for `O=C(N=Nc1c(O)[nH]c2ccccc12)c1cc(NS(=O)(=O)c2cccs2)cc(NS(=O)(=O)c2cccs2)c1`?
T cruzi inh: 4; Beta apoptosis: -5; SKKanGAS inh: 4; Mdm2-MdmX inh: 77*; CSC inhib: 7; Lmaj promast: -8; Mdm2 MdmX conf: 31; FLuc counter: 80*

What do the screens show for `N/C(=N\OC(=O)Nc1ccc(Cl)cc1)c1ncc(C(F)(F)F)cc1Cl`?
T cruzi inh: 7; Beta apoptosis: -4; SKKanGAS inh: -12; Mdm2-MdmX inh: 27; Lmaj promast: -7

Results for COc1ccc(-c2nc(N)ncc2-c2ccc(OC)c(OC)c2)c(O)c1 ?
T cruzi inh: 7; Beta apoptosis: 0; SKKanGAS inh: 0; Mdm2-MdmX inh: 33; CSC inhib: 7

What do the screens show for `CCOc1ccccc1NC(=O)c1ccc(C(=O)Nc2ccccc2OCC)nc1`?
T cruzi inh: -13; Beta apoptosis: 1; SKKanGAS inh: 1; Mdm2-MdmX inh: 91*; CSC inhib: -9; Mdm2 MdmX conf: 10

Results for CN(C)CCCN(C(=O)c1ccc(C(=O)c2ccccc2)cc1)c1nc2c(F)cccc2s1 ?
T cruzi inh: 6; Beta apoptosis: -1; SKKanGAS inh: -2; Mdm2-MdmX inh: 40; CSC inhib: 2

How did CCOC(=O)/C(=C\c1cccnc1)C(=O)c1cc(C(C)=O)c(Nc2ccccc2)s1 do in these assays?
T cruzi inh: 54; Beta apoptosis: 105*; SKKanGAS inh: -37; Mdm2-MdmX inh: 97*; CSC inhib: 97*; Lmaj promast: 100*; Mdm2 MdmX conf: 99*; FLuc counter: 52*

What do the screens show for `CCCCCCCCn1c2c(c(=N)c3ccccc31)CCC2`?
T cruzi inh: 60*; SKKanGAS inh: 3; Mdm2-MdmX inh: 85*; Lmaj promast: 100*; Mdm2 MdmX conf: 86*; FLuc counter: 27

Results for Cc1ccc(C#CC[N+]2(CC#Cc3ccc(C)cc3)CCCCC2)cc1 ?
T cruzi inh: 74*; Beta apoptosis: 113*; SKKanGAS inh: -1; Mdm2-MdmX inh: 55*; CSC inhib: 16; Lmaj promast: 100*; Mdm2 MdmX conf: 50*; FLuc counter: 52*

What do the screens show for `COc1cccc(C2c3c(-c4ccccc4O)n[nH]c3C(=O)N2Cc2ccco2)c1` (centres undefined)?
T cruzi inh: 2; Beta apoptosis: 0; SKKanGAS inh: -6; Mdm2-MdmX inh: 16; CSC inhib: 0

Screening data deposited in PubChem BioAssay by several laboratories.
